Experimental findings from ChEMBL document CHEMBL2177015, “Bicyclization and tethering to albumin yields long-acting peptide antagonists” (J Med Chem, 2012) are described below.

For series [1], the target named is Albumin (Mus musculus, UniProt P07724). In words: Binding affinity to mouse serum albumin by fluorescence polarization assay. Format: ADME. In short, it runs like this: (§1)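 Proteins serially diluted 3/2-fold in phosphate buffer (10 mM Na2HPO4, pH 7.4, 150 mM NaCl) and mixed 1:1 with fluorescein-labelled peptide. Incubated 30 min at room temperature, then fluorescence polarization read (excitation 480 nm, emission 535 nm). KD from nonlinear regression of anisotropy against total protein concentration using a quadratic binding equation. Done at 25 °C.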
(In general: Fluorescence polarisation rises when a labelled molecule tumbles more slowly, as on binding a larger partner.)

Series [2] concerns the target Albumin (Homo sapiens, UniProt P02768). In words: Binding affinity to human serum albumin by fluorescence polarization assay. Type of series: ADME. In short, it runs like this: as §1
The nature of series [3]: Terminal half life in mouse. To be noted: in vivo. Type of series: ADME, organism-based. In short, it runs like this: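 Female BALB/c mice aged 7–9 weeks, given 200 μL of 50 μM in PBS intravenously; 2–3 mice per time point. EDTA plasma sampled up to 320 min or up to 48 h. Conjugate measured by reversed-phase UFLC with fluorescence detection (ex 490, em 525 nm) and by uPA-capture ELISA with antifluorescein detection. Data fitted to a two-compartment model; t1/2 β taken.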

Series [4] can be described thus: Terminal half life in rabbit. Type of series: ADME, organism-based, Oryctolagus cuniculus. As to conditions: in vivo.
Series [5] deals with Plasma. In words: Drug degradation in mouse plasma at 50 uM after 24 hrs by RP-HPLC analysis. Format: ADME, cell-free. In short, it runs like this: (§2)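 Peptide spiked from 1 mM water stock into mouse plasma (final 50 μM) and incubated at 37 °C. Samples taken at 0, 24 and 48 h, mixed 1:1 with water containing 0.1% TFA and stored at −20 °C. Analysed by RP-HPLC on a C8 column with 220 nm absorbance; peaks identified by ESI-MS.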

For series [6], the target named is T1, Urokinase-type plasminogen activator (Homo sapiens, UniProt P00749). In words: Inhibition of human uPA using H-Glu-Gly-Arg-pNA as substrate after 1 hr in presence of casein and human serum albumin. The essentials:
(§3)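 Human urinary low-molecular-weight uPA (1.5 nM) with 2-fold inhibitor dilutions (8 μM to 1.95 nM) at 25 °C. Additive: 0.1% casein (±1.5 μM hSA or mSA), 0.1% ovA or 0.1% bSA. Substrate 50 μM H-Glu-Gly-Arg-pNA; A405 initial rates over 1 h. Ki from Kiapp corrected for substrate; means of ≥3.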

The target in series [7] is T1, Urokinase-type plasminogen activator. In words: Inhibition of human uPA using H-Glu-Gly-Arg-pNA as substrate after 1 hr in presence of casein. In short, it runs like this: as §3
Series [8] shares this target. In words: Inhibition of human uPA using H-Glu-Gly-Arg-pNA as substrate after 1 hr in presence of bovine serum albumin. In short, it runs like this: as §3
Series [9] has the same target. In words: Inhibition of human uPA using H-Glu-Gly-Arg-pNA as substrate after 1 hr in presence of casein and mouse serum albumin. In short, it runs like this: as §3
The target is the same in series [10]. In words: Inhibition of human uPA. The essentials:
as §3

Series [11] relates to Plasma. In words: (§4) Drug degradation in mouse plasma at 50 uM after 24 to 48 hrs by RP-HPLC analysis. Format: ADME, cell-free. As to conditions: 50 µM. In short, it runs like this:
as §2

The target of series [12] is T1, Urokinase-type plasminogen activator. In words: Inhibition of human uPA using H-Glu-Gly-Arg-pNA as substrate after 1 hr in presence of ovalbumin. In short, it runs like this: as §3
Series [13] is described as follows: as §4. Type of series: ADME, cell-free. To be noted: read-out: Drug degradation. The essentials:
as §2

Structures are written as SMILES. Starred links: 1 amine or outer side, 2 acyl side, 3 side chain; linkers in the order of their positions; H or OH if unused. Positions of bridges follow the written chain, without caps; N, C: chain ends. Residues, ends and D or L forms follow the SMILES beside them. TBMB = c1c(C[*:1])cc(C[*:3])cc1C[*:2]; mXylylene = c1cc(C[*:1])cc(C[*:2])c1; pXylylene = c1cc(C[*:2])ccc1C[*:1]

Albumin (Mus musculus, UniProt P07724), sequence (P07724 whole entry): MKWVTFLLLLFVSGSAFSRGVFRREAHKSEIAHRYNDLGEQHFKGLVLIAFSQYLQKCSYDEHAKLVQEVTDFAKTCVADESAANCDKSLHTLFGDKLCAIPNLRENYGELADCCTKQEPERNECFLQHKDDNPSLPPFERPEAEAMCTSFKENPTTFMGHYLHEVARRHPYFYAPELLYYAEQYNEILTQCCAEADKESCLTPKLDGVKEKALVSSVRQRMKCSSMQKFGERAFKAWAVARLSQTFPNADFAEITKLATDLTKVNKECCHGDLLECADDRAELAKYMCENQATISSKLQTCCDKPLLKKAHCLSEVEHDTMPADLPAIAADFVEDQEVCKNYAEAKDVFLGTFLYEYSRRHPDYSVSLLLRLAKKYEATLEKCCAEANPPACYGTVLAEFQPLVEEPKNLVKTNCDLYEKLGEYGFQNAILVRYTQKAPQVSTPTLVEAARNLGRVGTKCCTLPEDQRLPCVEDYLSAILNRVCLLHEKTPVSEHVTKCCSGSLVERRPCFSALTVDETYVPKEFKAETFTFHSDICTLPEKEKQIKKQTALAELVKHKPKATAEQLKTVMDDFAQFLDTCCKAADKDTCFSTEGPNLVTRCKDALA
Albumin (Homo sapiens, UniProt P02768), sequence (P02768 whole entry): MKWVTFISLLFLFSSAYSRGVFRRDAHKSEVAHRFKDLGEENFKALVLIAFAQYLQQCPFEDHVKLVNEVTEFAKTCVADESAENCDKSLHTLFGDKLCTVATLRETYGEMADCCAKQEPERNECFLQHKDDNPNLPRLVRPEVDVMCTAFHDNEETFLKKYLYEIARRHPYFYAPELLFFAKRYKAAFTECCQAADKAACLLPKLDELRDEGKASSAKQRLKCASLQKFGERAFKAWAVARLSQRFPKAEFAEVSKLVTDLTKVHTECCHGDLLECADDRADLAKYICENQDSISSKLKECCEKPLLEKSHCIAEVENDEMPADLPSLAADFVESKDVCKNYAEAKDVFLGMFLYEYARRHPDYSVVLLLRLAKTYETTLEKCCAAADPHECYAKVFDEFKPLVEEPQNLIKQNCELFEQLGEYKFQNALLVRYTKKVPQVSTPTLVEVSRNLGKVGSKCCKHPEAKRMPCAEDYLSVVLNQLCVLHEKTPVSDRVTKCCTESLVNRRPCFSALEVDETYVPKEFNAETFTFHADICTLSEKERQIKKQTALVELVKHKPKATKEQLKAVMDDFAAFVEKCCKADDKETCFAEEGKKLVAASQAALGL

Consider `CC[C@H](C)[C@H](NC(=O)[C@H](CC(C)C)NC(=O)[C@H](CCCNC(=N)N)N[C@@H](CCCCN)C(=O)NCCCCN=[N+]=[N-])C(=O)N[C@@H](CCC(=O)O)C(=O)N[C@@H](CC(=O)O)C(=O)N[C@H](C(=O)N[C@H]1CSSC[C@@H](C(=O)N[C@@H](CC(C)C)C(=O)N[C@@H](Cc2c[nH]c3ccccc23)C(=O)N[C@@H](CCC(=O)O)C(=O)N[C@@H](CC(=O)O)C(=O)N[C@@H](CC(=O)O)C(=O)O)NC(=O)CNC(=O)[C@H](Cc2c[nH]c3ccccc23)NC(=O)[C@H](CCCNC(=N)N)NC(=O)[C@@H]2CCCN2C(=O)[C@H](CC(C)C)NC1=O)[C@@H](C)CC`, for which the Kd (usually the concentration at which binding is half-saturated) in series [1] was found to be 24 nM; in [2], 321 nM.

`CC[C@H](C)[C@H](NC(=O)[C@H](CC(=O)O)NC(=O)[C@H](CCC(=O)O)NC(=O)[C@H](CCSC)NC(=O)[C@H](CC(C)C)NC(=O)[C@H](CCCNC(=N)N)NC(=O)[C@@H](N)CCC(N)=O)C(=O)N[C@@H](CS)C(=O)N[C@@H](CC(C)C)C(=O)N1CCC[C@H]1C(=O)N[C@@H](CCCNC(=N)N)C(=O)N[C@@H](Cc1c[nH]c2ccccc12)C(=O)NCC(=O)N[C@@H](CS)C(=O)N[C@@H](CC(C)C)C(=O)N[C@@H](Cc1c[nH]c2ccccc12)C(=O)N[C@@H](CCC(=O)O)C(=O)N[C@@H](CC(=O)O)C(=O)N[C@@H](CC(=O)O)C(=O)N[C@@H](Cc1ccccc1)C(N)=O`: the half-life (usually the time needed for the level to fall by half in the phase considered) was 19.7 h in [3] and 68.5 h in [4].

Turning to `CC(C)[C@@H]1NC(=O)[C@H](CCC(=O)O)NC(=O)[C@H](Cc2ccc(O)cc2)NC(=O)[C@H](CCCNC(=N)N)NC(=O)[C@H](CO)NC(=O)[C@@H](NC(=O)[C@H](C)N)CSCc2cccc(c2)CSC[C@@H](C(N)=O)NC(=O)[C@H](CC(=O)O)NC1=O` (H-ACSRYEVDC-NH2; linker 2-9 via mXylylene), the Stability result in series [5] is “Unstable”.

As to `CC(C)[C@@H]1NC(=O)[C@H](CCC(=O)O)NC(=O)[C@H](Cc2ccc(O)cc2)NC(=O)[C@H](CCCN=C(N)N)NC(=O)[C@H](CO)NC(=O)[C@@H](NC(=O)[C@H](C)N)CSCc2cc3cc(c2)CSC[C@H](NC(=O)[C@H](CC(=O)O)NC1=O)C(=O)N[C@@H](CCCN=C(N)N)C(=O)NCC(=O)N[C@@H](CCCN=C(N)N)C(=O)NCC(=O)N[C@@H](CO)C(=O)N[C@@H](C)C(=O)N[C@H](C(=O)NCC(N)=O)CSC3` (H-ACSRYEVDCRGRGSACG-NH2; linker 2-9-16 via TBMB), the Ki (commonly a dissociation constant, usually derived from enzyme kinetics or from competition with a known ligand) was 60 nM in [6]; 52 nM in [7]; 53 nM in [8]; 54 nM in [9]; 53 nM in series [10]; 56 nM in [12]. The Stability result in series [11] is “Unstable”.

Take `CC(C)[C@@H]1NC(=O)[C@H](CCC(=O)O)NC(=O)[C@H](Cc2ccc(O)cc2)NC(=O)[C@H](CCCNC(=N)N)NC(=O)[C@H](CO)NC(=O)[C@@H](NC(=O)[C@H](C)N)CSCc2ccc(cc2)CSC[C@@H](C(=O)NCC(N)=O)NC(=O)[C@H](C)NC(=O)[C@H](CO)NC(=O)CNC(=O)[C@H](CCCNC(=N)N)NC(=O)CNC(=O)[C@H](CCCNC(=N)N)NC(=O)[C@H](CO)NC(=O)[C@H](CC(=O)O)NC1=O` (H-ACSRYEVDSRGRGSACG-NH2; linker 2-16 via pXylylene): the metabolised at 50 µM in series [13] is 60%.

In the case of `CC(C)[C@H](NC(=O)[C@H](CCC(=O)O)NC(=O)[C@H](Cc1ccc(O)cc1)NC(=O)[C@H](CCCNC(=N)N)NC(=O)[C@H](CO)NC(=O)[C@H](CO)NC(=O)[C@H](C)N)C(=O)N[C@@H](CC(=O)O)C(=O)N[C@@H](CO)C(=O)N[C@@H](CCCNC(=N)N)C(=O)NCC(=O)N[C@@H](CCCNC(=N)N)C(=O)NCC(=O)N[C@@H](CO)C(=O)N[C@@H](C)C(=O)N[C@@H](CO)C(=O)NCC(N)=O` (H-ASSRYEVDSRGRGSASG-NH2), in series [11], the Stability entry was “Unstable”.

Regarding `C[C@@H]1NC(=O)[C@H](CO)NC(=O)CNC(=O)[C@H](CCCNC(=N)N)NC(=O)CNC(=O)[C@H](CCCNC(=N)N)NC(=O)[C@@H](N)CSCc2cccc(c2)CSC[C@@H](C(=O)NCC(N)=O)NC1=O` (H-CRGRGSACG-NH2; linker 1-8 via mXylylene), in [5], the Stability result is “Unstable”.
